{"source": "ChEMBL document CHEMBL5032510", "about": "“Identification of Novel Fused Heteroaromatics-Based MALT1 Inhibitors by High-Throughput Screening to Treat B Cell Lymphoma” (J Med Chem, 2021)", "key": {"[1]": {"assay": "Tmax in CD-1 mouse at 10 mg/kg, po by LC-MS/MS analysis", "assay_type": "ADME, organism-based", "conditions": "in vivo", "outline": "(§1)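 Male ICR (CD-1) mice (n = 9). Compound formulated in 5% DMSO + 5% Tween-80 in 90% saline and dosed 10 mg/kg po, 1 mg/kg ip or 1 mg/kg iv. Blood drawn from the jugular vein at set time points and held on ice. Plasma separated by centrifugation and stored at −80 °C before parameter derivation.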"}, "[2]": {"assay": "Intraperitoneal bioavailability in CD-1 mouse at 1 mg/kg by LC-MS/MS analysis", "conditions": "in vivo, ip"}, "[3]": {"assay": "AUC (0 to t) in CD-1 mouse at 10 mg/kg, po by LC-MS/MS analysis", "assay_type": "ADME, organism-based", "set-up": "dose 10 mg/kg", "conditions": "in vivo", "outline": "(§2)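 Compound formulated in 5% DMSO + 5% Tween-80 in 90% saline and given to male ICR (CD-1) mice (n = 9) at 10 mg/kg po, 1 mg/kg ip or 1 mg/kg iv. Blood was drawn via the jugular vein at set time points and held on ice. Plasma was separated by centrifugation and stored at −80 °C before PK parameters were derived.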"}, "[4]": {"assay": "Clearance in CD-1 mouse at 1 mg/kg, iv by LC-MS/MS analysis", "assay_type": "ADME, organism-based", "conditions": "in vivo", "outline": "as §2"}, "[5]": {"assay": "MRT (0 to t) in CD-1 mouse at 10 mg/kg, po by LC-MS/MS analysis", "assay_type": "ADME, organism-based", "conditions": "in vivo", "outline": "as §1"}, "[6]": {"assay": "Half life in CD-1 mouse at 1 mg/kg, iv by LC-MS/MS analysis", "assay_type": "ADME, organism-based", "conditions": "in vivo", "outline": "as §2"}, "[7]": {"assay": "Antiproliferative activity against human HBL1 cells assessed as inhibition of cell growth incubated for 72 hrs by Celltiter-Glo luminescent assay", "assay_type": "functional", "outline": "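Exponentially growing cells were seeded at 1 × 10⁴ per 100 μL. HBL-1 and TMD8 were kept in RPMI with 10% FBS, 2 mM glutamine and 10 mM HEPES; OCI-LY1 in Iscove's medium with 20% FBS; all at 37 °C and 5% CO2. Cells were exposed to DMSO or 2-fold serial dilutions from 100 μM for 72 h, in triplicate on one plate. CellTiter-Glo luminescence was read after 1 h. Growth inhibition was calculated against control, accounting for initial cell number, and GI50 was fitted.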"}, "OCI-Ly1 [8]": {"tested_on": "OCI-Ly1", "assay": "Induction of apoptosis in human OCI-Ly1 cells assessed as increase in cleaved caspase 3 level at 2 to 5 uM measured after 12 hrs by Western blot analysis", "assay_type": "functional, cell-based", "conditions": "dose 2-5 µM", "outline": "(§3)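 HBL1, TMD8 or OCI-LY1 cells were exposed to DMSO or compound for 12 h. Cleaved PARP and caspase-3 were probed by western blot with HRP-conjugated secondary antibodies and chemiluminescent detection. Each lane held 20−75 μg total protein.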"}, "TMD8 [9]": {"tested_on": "TMD8", "assay": "Induction of apoptosis in human TMD8 cells assessed as early apoptotic cells at 10 uM measured after 24 hrs by Annexin V-FITC/ Propidium iodide staining based flow cytometry (reference value: 6.97%)", "assay_type": "functional"}, "OCI-Ly1 [10]": {"tested_on": "OCI-Ly1", "assay": "Induction of apoptosis in human OCI-Ly1 cells assessed as late apoptotic cells at 5 uM measured after 24 hrs by Annexin V-FITC/ Propidium iodide staining based flow cytometry (reference value: 0.548%)", "assay_type": "functional"}, "[11]": {"assay": "Cmax in CD-1 mouse at 1 mg/kg, ip by LC-MS/MS analysis", "assay_type": "ADME, organism-based", "set-up": "route intraperitoneal, dose 1 mg/kg", "conditions": "in vivo", "outline": "as §2"}, "[12]": {"target": "T1, Mucosa-associated lymphoid tissue lymphoma translocation protein 1 (Homo sapiens) (UniProt Q9UDY8)", "T1 sequence (whole entry)": "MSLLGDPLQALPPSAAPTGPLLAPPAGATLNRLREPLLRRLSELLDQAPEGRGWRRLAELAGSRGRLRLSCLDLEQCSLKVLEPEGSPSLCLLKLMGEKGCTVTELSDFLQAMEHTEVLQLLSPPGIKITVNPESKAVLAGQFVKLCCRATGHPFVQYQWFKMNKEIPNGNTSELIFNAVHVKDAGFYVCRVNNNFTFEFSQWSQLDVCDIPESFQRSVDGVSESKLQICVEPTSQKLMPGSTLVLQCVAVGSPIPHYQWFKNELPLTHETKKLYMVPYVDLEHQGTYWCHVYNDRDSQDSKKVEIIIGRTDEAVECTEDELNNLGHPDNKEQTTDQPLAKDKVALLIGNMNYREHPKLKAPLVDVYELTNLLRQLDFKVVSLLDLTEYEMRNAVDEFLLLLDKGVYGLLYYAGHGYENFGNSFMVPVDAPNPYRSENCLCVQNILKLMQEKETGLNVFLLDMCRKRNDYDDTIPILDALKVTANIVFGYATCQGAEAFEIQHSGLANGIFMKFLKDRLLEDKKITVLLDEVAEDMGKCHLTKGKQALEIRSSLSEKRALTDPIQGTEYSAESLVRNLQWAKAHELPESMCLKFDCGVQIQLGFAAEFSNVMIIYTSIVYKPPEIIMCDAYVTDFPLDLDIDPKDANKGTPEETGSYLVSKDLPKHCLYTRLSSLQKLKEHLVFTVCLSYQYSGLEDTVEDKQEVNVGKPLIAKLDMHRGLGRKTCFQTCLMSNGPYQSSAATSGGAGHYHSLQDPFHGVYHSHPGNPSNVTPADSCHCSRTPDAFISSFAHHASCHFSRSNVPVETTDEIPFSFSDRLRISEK", "assay": "Inhibition of MALT1 in human TMD8 cells assessed as decrease in RelB substrate cleavage at 8 uM preincubated for 30 mins followed by proteosome inhibitor MG-132 addition and measured after 2 hrs by Western blot analysis", "assay_type": "cell-based", "conditions": "time 2.5 hrs", "outline": "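Cells were grown in RPMI with 10% FBS, 2 mM glutamine and 10 mM HEPES at 37 °C, 5% CO₂. Pretreated 30 min with compound (4 and 8 μM), then 10 μM MG-132 for 2 h. 20−75 μg total protein run on SDS-PAGE, blotted to PVDF, probed for RelB, detected by HRP chemiluminescence. β-actin was the loading control.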"}, "[13]": {"target": "Nuclear factor NF-kappa-B complex (Homo sapiens) (UniProt Q00653+P19838+Q04206)", "sequence (P19838 whole entry, looked up)": "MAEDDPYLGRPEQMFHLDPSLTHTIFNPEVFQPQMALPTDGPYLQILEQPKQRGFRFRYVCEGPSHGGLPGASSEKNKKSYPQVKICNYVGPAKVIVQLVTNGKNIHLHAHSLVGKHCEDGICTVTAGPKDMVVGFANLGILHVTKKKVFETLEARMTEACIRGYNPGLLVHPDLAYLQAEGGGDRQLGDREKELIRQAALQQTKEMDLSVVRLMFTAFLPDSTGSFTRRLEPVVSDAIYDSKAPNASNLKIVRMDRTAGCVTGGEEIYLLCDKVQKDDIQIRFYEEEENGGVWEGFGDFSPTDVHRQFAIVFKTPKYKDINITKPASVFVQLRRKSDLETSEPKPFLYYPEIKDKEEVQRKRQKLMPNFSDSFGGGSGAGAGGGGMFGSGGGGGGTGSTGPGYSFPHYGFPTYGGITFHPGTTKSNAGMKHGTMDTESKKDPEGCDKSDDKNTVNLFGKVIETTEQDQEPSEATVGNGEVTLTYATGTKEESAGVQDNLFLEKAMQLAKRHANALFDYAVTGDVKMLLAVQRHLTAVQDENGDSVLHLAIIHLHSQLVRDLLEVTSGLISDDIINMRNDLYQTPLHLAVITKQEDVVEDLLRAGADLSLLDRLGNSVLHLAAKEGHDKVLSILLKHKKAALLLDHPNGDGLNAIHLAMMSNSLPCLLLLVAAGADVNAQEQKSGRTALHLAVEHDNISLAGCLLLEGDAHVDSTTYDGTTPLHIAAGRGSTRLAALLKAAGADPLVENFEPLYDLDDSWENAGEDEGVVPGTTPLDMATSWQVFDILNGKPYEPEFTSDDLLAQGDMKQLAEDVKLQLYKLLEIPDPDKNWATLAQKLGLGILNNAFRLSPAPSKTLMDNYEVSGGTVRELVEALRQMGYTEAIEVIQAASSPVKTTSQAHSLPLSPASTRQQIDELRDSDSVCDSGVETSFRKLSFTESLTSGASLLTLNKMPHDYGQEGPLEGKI", "sequence (Q00653 whole entry, looked up)": "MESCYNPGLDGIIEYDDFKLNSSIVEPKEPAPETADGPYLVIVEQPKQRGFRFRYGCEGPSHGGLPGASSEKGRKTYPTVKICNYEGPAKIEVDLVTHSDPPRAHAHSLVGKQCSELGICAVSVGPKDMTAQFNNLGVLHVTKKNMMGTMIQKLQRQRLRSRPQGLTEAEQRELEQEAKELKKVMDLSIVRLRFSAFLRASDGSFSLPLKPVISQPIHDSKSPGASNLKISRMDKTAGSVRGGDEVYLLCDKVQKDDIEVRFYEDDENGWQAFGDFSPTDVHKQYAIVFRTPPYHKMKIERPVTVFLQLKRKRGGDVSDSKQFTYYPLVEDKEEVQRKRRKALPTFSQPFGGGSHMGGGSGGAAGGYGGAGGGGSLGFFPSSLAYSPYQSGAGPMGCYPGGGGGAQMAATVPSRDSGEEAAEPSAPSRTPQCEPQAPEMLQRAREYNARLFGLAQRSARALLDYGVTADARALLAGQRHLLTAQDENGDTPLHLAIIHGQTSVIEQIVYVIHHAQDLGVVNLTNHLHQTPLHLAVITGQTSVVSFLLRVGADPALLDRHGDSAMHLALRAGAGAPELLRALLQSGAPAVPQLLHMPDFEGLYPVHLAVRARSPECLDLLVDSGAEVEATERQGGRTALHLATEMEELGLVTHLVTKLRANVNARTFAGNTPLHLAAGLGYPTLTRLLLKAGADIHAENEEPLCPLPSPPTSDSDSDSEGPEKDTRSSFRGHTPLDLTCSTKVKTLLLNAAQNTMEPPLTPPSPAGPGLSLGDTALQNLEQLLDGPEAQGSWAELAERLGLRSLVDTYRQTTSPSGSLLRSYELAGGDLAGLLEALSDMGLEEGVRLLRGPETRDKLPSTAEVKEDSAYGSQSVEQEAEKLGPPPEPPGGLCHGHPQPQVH", "sequence (Q04206 whole entry, looked up)": "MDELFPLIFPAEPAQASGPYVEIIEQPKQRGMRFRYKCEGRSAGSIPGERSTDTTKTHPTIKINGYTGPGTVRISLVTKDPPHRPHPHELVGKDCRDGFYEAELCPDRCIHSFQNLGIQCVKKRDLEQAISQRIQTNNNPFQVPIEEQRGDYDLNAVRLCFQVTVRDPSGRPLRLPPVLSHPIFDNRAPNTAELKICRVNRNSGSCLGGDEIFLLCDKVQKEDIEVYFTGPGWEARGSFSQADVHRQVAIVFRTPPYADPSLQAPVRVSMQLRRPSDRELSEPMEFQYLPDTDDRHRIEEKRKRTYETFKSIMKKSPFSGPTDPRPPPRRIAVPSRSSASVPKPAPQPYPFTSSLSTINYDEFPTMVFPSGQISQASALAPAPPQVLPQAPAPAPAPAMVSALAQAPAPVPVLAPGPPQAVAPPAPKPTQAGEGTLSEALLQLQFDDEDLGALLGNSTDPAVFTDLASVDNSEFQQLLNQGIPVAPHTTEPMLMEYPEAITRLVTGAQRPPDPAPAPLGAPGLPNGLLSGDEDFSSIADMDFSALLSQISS", "assay": "Inhibition of NF-kappab signaling in human TMD8 cells assessed as reduction in phosphorylation of IkappaB-alpha at 8 uM preincubated for 30 mins followed by MG-132 addition and measured after 2 hrs by Western blot analysis", "assay_type": "cell-based", "conditions": "time 2.5 hrs", "outline": "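HBL1, TMD8 and OCI-LY1 cells pretreated 30 min with inhibitor (4 and 8 μM), then given 10 μM proteasome inhibitor MG-132 for 2 h. Lysates (20−75 μg protein) run on SDS-PAGE, blotted to PVDF and probed for RelB, IκBα and phospho-IκBα, with β-actin as loading control; HRP secondary, chemiluminescence detection.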"}, "[14]": {"assay": "Induction of apoptosis in human HBL1 cells assessed as early apoptotic cells at 2 uM measured after 24 hrs by Annexin V-FITC/ Propidium iodide staining based flow cytometry (reference value: 4.85%)", "assay_type": "functional"}, "OCI-Ly1 [15]": {"tested_on": "OCI-Ly1", "assay": "Induction of apoptosis in human OCI-Ly1 cells assessed as dead cells at 2 uM measured after 24 hrs by Annexin V-FITC/ Propidium iodide staining based flow cytometry (reference value: 0.365%)", "assay_type": "functional"}, "OCI-Ly1 [16]": {"tested_on": "OCI-Ly1", "assay": "Induction of apoptosis in human OCI-Ly1 cells assessed as early apoptotic cells at 10 uM measured after 24 hrs by Annexin V-FITC/ Propidium iodide staining based flow cytometry (reference value: 1.29%)", "assay_type": "functional"}, "TMD8 [17]": {"tested_on": "TMD8", "assay": "Induction of apoptosis in human TMD8 cells assessed as increase in cleaved caspase 3 level measured after 12 hrs by Western blot analysis", "assay_type": "functional, cell-based", "outline": "as §3"}}, "note": "Active and inactive are the calls of the source. No cut-off for these calls is given here."}
{"compound": "COc1ccc(OC)c(NC(=O)c2sc(=S)n(-c3ccc(C(F)(F)F)cc3)c2NC(=O)CCl)c1", "values": [{"measurement": "Tmax", "setting": "[1]", "result": 3, "unit": "h"}, {"measurement": "bioavailability", "setting": "[2]", "result": 72, "unit": "%"}, {"measurement": "AUC(0-t)", "setting": "[3]", "result": 11200, "unit": "ng·h/mL"}, {"measurement": "clearance", "setting": "[4]", "result": 14.1, "unit": "mL/min/kg"}, {"measurement": "MRT last", "setting": "[5]", "result": 5.62, "unit": "h"}, {"measurement": "half-life", "setting": "[6]", "result": 4.6, "unit": "h"}, {"measurement": "GI50", "setting": "[7]", "result": 1000, "unit": "nM"}, {"measurement": "Activity", "setting": "OCI-Ly1 [8]", "result": "inactive"}, {"measurement": "Activity", "setting": "TMD8 [9]", "result": 53.1, "unit": "%"}, {"measurement": "Activity", "setting": "OCI-Ly1 [10]", "result": 0.774, "unit": "%"}, {"measurement": "Cmax", "setting": "[11]", "result": 336, "unit": "ng/mL"}, {"measurement": "inhibition", "setting": "[12]", "result": "Active"}, {"measurement": "inhibition", "setting": "[13]", "result": "Active"}, {"measurement": "Activity", "setting": "[14]", "result": 6.78, "unit": "%"}, {"measurement": "Activity", "setting": "OCI-Ly1 [15]", "result": 0.011, "unit": "%"}, {"measurement": "Activity", "setting": "OCI-Ly1 [16]", "result": 2.65, "unit": "%"}, {"measurement": "Activity", "setting": "TMD8 [17]", "result": "Dose-Dependent Effect"}]}
